Measurements published in PubChem BioAssay AID488986 (Sanford-Burnham Center for Chemical Genomics, 2010).
Active and inactive are the calls of the source.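 The calls were made as follows: active = mean EC50 below 10 µM; inactive = the rest.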

Biological target: Type-1 angiotensin II receptor (Homo sapiens) (UniProt P30556)
Assay: AT1 receptor agonists, beta-arrestin recruitment, SAR follow-up, selectivity assay for APJ agonist project, cell-based, CHO-K1 PathHunter, luminescence, set 2 (AID 488986)
Details: CHO-K1 AGTR1 PathHunter beta-arrestin, 90 min
Procedure, shortened: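 System: CHO-K1 human AT1 beta-arrestin recruitment cells; compound dosing: dose-response series, DMSO 1.32% final; times: cells overnight, compounds 90 min 25 °C, reagent 60 min; signal: luminescence from complemented beta-galactosidase fragments after detection reagent; controls: angiotensin II 1 µM final as high control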

Sequence of Type-1 angiotensin II receptor (Homo sapiens) (P30556 whole entry, looked up): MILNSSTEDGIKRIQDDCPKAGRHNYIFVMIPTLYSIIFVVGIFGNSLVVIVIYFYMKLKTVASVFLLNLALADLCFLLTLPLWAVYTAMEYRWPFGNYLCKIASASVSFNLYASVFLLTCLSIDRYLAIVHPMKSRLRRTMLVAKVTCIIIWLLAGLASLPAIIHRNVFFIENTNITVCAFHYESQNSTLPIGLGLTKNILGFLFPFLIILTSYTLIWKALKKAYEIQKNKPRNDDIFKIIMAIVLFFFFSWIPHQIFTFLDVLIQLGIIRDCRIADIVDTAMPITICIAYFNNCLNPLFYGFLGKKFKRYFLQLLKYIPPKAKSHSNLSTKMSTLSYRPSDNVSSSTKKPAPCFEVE

CCOc1ccc(S(=O)(=O)Nc2nc(-c3ccccc3)cs2)cc1
EC50: > 79 µM (inactive)

CCN1C(=O)/C(=C/C=C2/Sc3ccccc3N2CC)SC1=S
EC50: > 79 µM (inactive)

Cc1cc(C)n2nc3nc(N4CCCCC4)nc(-c4ccccc4)c3c2n1
EC50: > 79 µM (inactive)

CC1=C/C(=N/OS(=O)(=O)c2ccccc2)C(C(C)C)=CC1=O
EC50: > 79 µM (inactive)

CCc1nnc(NC(=O)CSc2nc3cccnc3n2Cc2ccccc2)s1
EC50: > 79 µM (inactive)

CC1=CC(=NOS(=O)(=O)c2ccccc2)C(C)=CC1=O
EC50: > 79 µM (inactive)

CC1=CC(=O)C(C(C)(C)C)=C/C1=N/OS(=O)(=O)c1ccccc1
EC50: > 79 µM (inactive)

CCc1nnc(NC(=O)CSc2nc3cccnc3n2C2CCCCC2)s1
EC50: > 79 µM (inactive)

CCN1C(=O)/C(=C/C=C2/SC(c3ccccc3)=C(c3ccccc3)N2CC)SC1=S
EC50: > 79 µM (inactive)

CCCCN(C)CCn1c(=S)[nH]c2cc(OCC)c(OCC)cc2c1=O
EC50: > 79 µM (inactive)

CC1=CC(=O)C=C/C1=N/OS(=O)(=O)c1ccc(C)cc1
EC50: > 79 µM (inactive)

CCN1C(c2ccccc2)=C(c2ccccc2)S/C1=C\C=C1/SC(=S)N(C)C1=O
EC50: 4.96 µM

CC(C)C1=CC(=NOS(=O)(=O)c2ccccc2)C=C(C(C)C)C1=O
EC50: > 79 µM (inactive)

CCOc1cc2[nH]c(=S)n(CCCC(=O)NCc3ccccn3)c(=O)c2cc1OCC
EC50: > 79 µM (inactive)

CC1=CC(=O)C(C2CCCCC2)=C/C1=N/OS(=O)(=O)c1ccccc1
EC50: > 79 µM (inactive)

Cc1cc(O)c(C2CCCCC2)cc1N=O
EC50: > 79 µM (inactive)

CCOc1cc2[nH]c(=S)n(CCN3CCC(C)CC3)c(=O)c2cc1OCC
EC50: > 79 µM (inactive)

CCOc1cc2[nH]c(=S)n(CCN3CCCCC3CC)c(=O)c2cc1OCC (stereo not drawn)
EC50: > 79 µM (inactive)
